Source: PubChem BioAssay
An excerpt weighted towards active compounds, which were near 1.8% of everything screened.
NPY-Y2 PAM-ag – NPY-Y2 potentiators or agonists, primary screen, cell-based | cells expressing NPY-Y2, potentiator/agonist read-out | activation, % at 3.6 µM | 220,000 compounds, 0.45% hits | AID 1359, 2008; in the data active = activation above about 27%;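 also: cells stimulated with NPY near EC25 plus isoproterenol at EC100; 0% = vehicle plus submaximal agonist and 100% = vehicle plus saturating agonist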
NPY Y1 blocker – NPY-Y1 receptor antagonists, primary screen, cell-based. Neuropeptide Y receptor type 1 (Homo sapiens), P25929. HEK293-CNG Y1 cells, membrane potential fluorescence; NPY at EC95, then isoproterenol. inhibition, % at 3.6 µM. 200,000 compounds, 1% hits;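 active = inhibition above the campaign mean inhibition of all tested compounds plus 3 SD, cut at about 20% in these data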;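 also: 0% = DMSO wells given NPY plus isoproterenol and 100% = isoproterenol alone without NPY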
Target sequence (P25929 whole entry, looked up): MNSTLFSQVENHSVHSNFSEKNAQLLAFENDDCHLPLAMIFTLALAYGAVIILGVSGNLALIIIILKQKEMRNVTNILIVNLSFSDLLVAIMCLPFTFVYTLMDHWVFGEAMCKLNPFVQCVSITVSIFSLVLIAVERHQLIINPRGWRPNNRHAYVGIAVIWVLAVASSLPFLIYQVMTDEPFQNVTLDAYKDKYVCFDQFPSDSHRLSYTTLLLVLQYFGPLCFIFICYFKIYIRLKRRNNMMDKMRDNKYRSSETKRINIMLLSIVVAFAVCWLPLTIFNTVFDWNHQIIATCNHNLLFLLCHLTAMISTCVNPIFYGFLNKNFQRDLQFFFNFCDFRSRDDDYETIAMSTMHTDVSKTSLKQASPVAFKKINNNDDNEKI
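Material: Y1- and CNG-channel-expressing HEK293 cells / Probe or stimulus: NPY 25 nM then isoproterenol 1 µM plus Ro 20-1724 25 µM / Doses: 3.6 µM single dose, DMSO 0.4% / Schedule: compound incubation 1 h at room temperature, readout 45 min post-stimulation / Signal: membrane potential fluorescence / Benchmarks: isoproterenol-only wells as full block versus NPY-plus-isoproterenol wells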
NPY-Y1 PAM-ag – NPY-Y1 receptor potentiators or agonists, primary screen, cell-based. activation, % at 3.6 µM. 220,000 compounds, 0.37% hits. Neuropeptide Y receptor type 1 (Homo sapiens), P25929. NPY-Y1 expressing cells, potentiator/agonist activation; in the data active = activation above about 33%, passing the limit was not always enough;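 also: cells stimulated with NPY at EC10 then isoproterenol at EC100; 0% = low agonist plus stimulus and 100% = saturating agonist plus stimulus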
NPY Y2 blocker – NPY-Y2 receptor antagonists, primary screen, cell-based. Neuropeptide Y receptor type 2 (Homo sapiens), P49146. NPY-Y2 expressing cells, antagonist mode. inhibition, % at 2.7 µM. 140,000 compounds, 0.99% hits. AID 793, 2007;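 also: 0% = vehicle with agonist challenge and 100% = reference antagonist with challenge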
NPY-Y1 ant conf – NPY-Y1 receptor antagonists, retest of hits, confirmation, HEK293-CNG cells, membrane potential fluorescence, triplicate | inhibition, % at 3.6 µM | 1,200 compounds, 21% hits | shares compounds with NPY Y1 blocker | AID 1254, 2008 | cAMP; NPY challenge against isoproterenol-raised cAMP; in the data active = inhibition above about 20%;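 also: 0% = vehicle with agonist plus stimulus and 100% = stimulus alone without agonist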
NPY2 antag ctr – NPY-Y2 receptor antagonists, selectivity check, confirmation, counter-screen for NPY-Y1 antagonist project, HEK293-CNG cells, membrane potential fluorescence, triplicate; shares compounds with NPY Y1 blocker; antagonism; cells given NPY, then isoproterenol; inhibition, % at 3.6 µM; 1,200 compounds, 28% hits; AID 1255, 2008;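 also: 0% = DMSO with agonist challenge and 100% = reference antagonist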
NPY-Y2 pot conf – NPY-Y2 potentiators or agonists, confirmation, cell-based | AID 1539, 2009 | activation, % at 3.6 µM | shares compounds with NPY-Y2 PAM-ag | cell-based NPY-Y2 potentiator/agonist assay | 450 compounds, 20% hits; in the data active = activation above about 33%
NPY-Y1 counter – NPY-Y1 potentiators or agonists, counter-screen for NPY-Y2 potentiator project, cell-based, fluorescence. shares compounds with NPY-Y2 PAM-ag. Y1 HEK293-CNG cells, membrane potential fluorescence. activation, % at 3.6 µM. 450 compounds, 20% hits; in the data active = activation above about 45%;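 also: cells stimulated with submaximal NPY then isoproterenol with phosphodiesterase inhibitor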
NPY-Y1 ag 2 – NPY-Y1 direct agonists, selectivity assay for NPY-Y2 potentiator project, cell-based, fluorescence; AID 1702, 2009; 450 compounds, 37% hits; activation, % at 3.6 µM; HEK293 Y1-CNGC, membrane potential fluorescence, agonism; shares compounds with NPY-Y2 PAM-ag;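 active = activation above the mean of DMSO-only control wells plus 3 SD, cut at about 18% in these data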;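 also: cells stimulated with 1 µM isoproterenol plus the PDE inhibitor Ro 20-1724; 0% = isoproterenol with DMSO and no NPY and 100% = 40 nM NPY; Y1 agonists lower the membrane potential dye signal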
CNGC inh – CNGC cAMP sensor activity inhibitors, counter-screen for NPY-Y2 potentiator project, cell-based, HEK293-CNG parental, membrane potential fluorescence; inhibition, % at 3.6 µM; shares compounds with NPY-Y2 PAM-ag; AID 1703, 2009; isoproterenol cAMP; 450 compounds, 32% hits;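 active = inhibition above the control-well mean plus 3 SD of those wells, cut at about 22% in these data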;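 also: 0% = DMSO with isoproterenol and 100% = DMSO without isoproterenol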
NPY-Y2 ag 2 – NPY-Y2 direct agonists, counter-screen for NPY-Y2 potentiator project, cell-based, fluorescence | HEK293 Y2/CNGC cells, membrane potential fluorescence, agonist mode | 450 compounds, 56% hits | activation, % at 3.6 µM | shares compounds with NPY-Y2 PAM-ag;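 active = activation above the mean of solvent-only control wells plus 3 SD, cut at about 10% in these data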;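 also: cells stimulated by isoproterenol with no NPY added so direct agonism is tested; 0% = DMSO with isoproterenol alone and 100% = NPY at EC100 plus isoproterenol; agonism lowers probe fluorescence through less cAMP and CNG channel opening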
* hit, by the source's call; . = not tested or not shown. Rule as the data show it, unless noted: active = inhibition above about 17%; inactive = the rest.

SMILES	NPY-Y2 PAM-ag	NPY Y1 blocker	NPY-Y1 PAM-ag	NPY Y2 blocker	NPY-Y1 ant conf	NPY2 antag ctr	others
N#Cc1c(N2CCN(C(=O)c3ccccc3)CC2)nc(-c2ccccc2)c2c1CCCC2	-8	27*	-18	6	17	11
COc1ccc(C(=O)/C(C#N)=N/Nc2cccc([N+](=O)[O-])c2)cc1	-5	26*	-15	.	29*	17
CN(CCC#N)C(=S)NC(=O)c1ccc(S(=O)(=O)N2CCOCC2)cc1	4	46*	10	.	0	0
CSc1nc(C)nc(N/C=C(\C#N)S(=O)(=O)c2ccccc2Cl)n1	-10	.	-4	.	.	.
CCOC(=O)c1sc(NC(NC(=O)c2ccco2)(C(=O)OC)C(F)(F)F)nc1C (stereo not given)	-13	32*	2	5	8	13
CCOC(=O)N1CCN(C(=O)CSCC(=O)Nc2nc(-c3ccc(-c4ccccc4)cc3)cs2)CC1	33*	21*	-44	7	14	8	NPY-Y2 pot conf=-11;NPY-Y1 counter=-40;NPY-Y1 ag 2=-32;CNGC inh=-11;NPY-Y2 ag 2=-1
O=C(c1ccc2c(c1)OCO2)C1CCCN(Cc2cc(F)ccc2-n2cccn2)C1 (stereo not given)	-19	3	-19	.	.	.
Cc1ccc(C(=O)NC(C(=O)Nc2cccc(S(N)(=O)=O)c2)C(C)C)cc1 (stereo not given)	3	.	-1	.	.	.
Cc1ccc(-n2ncc(C(=O)Nc3cc(Cl)cc(Cl)c3)c2C2CCNCC2)cc1C	51*	34*	21	.	16	11	NPY-Y2 pot conf=48*;NPY-Y1 counter=62*;NPY-Y1 ag 2=12;CNGC inh=26*;NPY-Y2 ag 2=31*
COc1cccc(N=c2oc3cc(O)ccc3cc2C(=O)NCC2CCCO2)c1 (stereo not given)	-7	17	-1	.	.	.
O=c1oc2ccccc2cc1-c1nc(-c2cccs2)cs1	-2	30*	-28	13	11	8
Cc1ccc(S(=O)(=O)N2CCN(c3nccnc3C#N)CC2)cc1	11	.	-12	.	.	.
O=C(c1cc(C2CC2)on1)N1CCN(C(c2ccccc2)c2ccccc2)CC1	5	-2	-6	-2	.	.
COc1cccc(CN(C(=O)Cc2c[nH]c3ccccc23)C(C(=O)NC2CCCCC2)c2ccc(C)o2)c1 (stereo not given)	-1	23*	-20	16	13	14
CC(C)(C)NCc1cc(Cl)ccc1OCc1ccccc1F	31*	24*	27	.	17	9	NPY-Y2 pot conf=-4;NPY-Y1 counter=-38;NPY-Y1 ag 2=-27;CNGC inh=-15;NPY-Y2 ag 2=-13
COc1ccccc1NC(=O)Nc1ccc(CC#N)cc1	-11	.	12	.	.	.
O=C(NC1CCCCCC1)c1cc(-c2ccccn2)nc2ccccc12	-72	24*	-119	.	25*	18*
CC(C)(C)n1nnnc1C(c1cccnc1)N(Cc1ccccc1)Cc1cccs1 (stereo not given)	-9	21*	7	9	4	5
Cc1ccc(OCc2ccc(C(=O)NN)o2)c([N+](=O)[O-])c1	-8	.	17	.	.	.
CCCCNC(=O)c1onc(CSc2cccc(F)c2)c1C(=O)O	-27	17	-23	17	.	.
CCOC(=O)CCNCc1ccc(F)cc1	9	-1	7	.	.	.
CN(C)S(=O)(=O)c1cc(NC(=O)CN2CCCc3ccccc32)ccc1Cl	8	71*	19	.	1	3
CCc1cccc(CC)c1NC(=O)Cn1c(-c2ccc(F)cc2)noc1=O	-12	30*	-7	.	17	6
O=c1c2ccccc2nc(-c2ccc(Br)cc2)n1Cc1ccccc1	-33	24*	-86	5	21*	32*
Cc1cc(C)nc(N2CCCC(C(=O)NCc3ccc4c(c3)OCO4)C2)n1 (stereo not given)	72*	8	-6	.	.	.	NPY-Y2 pot conf=-10;NPY-Y1 counter=-9;NPY-Y1 ag 2=-11;CNGC inh=-8;NPY-Y2 ag 2=-3
SMILES	NPY-Y2 PAM-ag	NPY Y1 blocker	NPY-Y1 PAM-ag	NPY Y2 blocker	NPY-Y1 ant conf	NPY2 antag ctr	others
N#C/C(=C\c1cccs1)C(=O)Nc1nccs1	-10	2	20	.	.	.
CC(NC(=O)Nc1nnc(C(F)(F)F)s1)(C(F)(F)F)C(F)(F)F	58*	43*	4	11	27*	7	NPY-Y2 pot conf=8;NPY-Y1 counter=-17;NPY-Y1 ag 2=-25;CNGC inh=-8;NPY-Y2 ag 2=-1
CSc1nc(Oc2ccc(F)cc2)c2ccccc2n1	-19	23*	-23	11	6	9
CCN(CC(=O)Nc1ccccc1OC)C(=O)COc1ccc2ccccc2c1	-16	24*	-39	15	17	7
Cc1ccc2nc(Cl)c3nnnn3c2c1	-11	-4	1	.	.	.
CCOC(=O)CSC1=NC(=O)/C(=C/c2ccc(OC)cc2)S1	2	4	-6	-5	.	.
COc1ccc(-c2nc(C#N)c(NCCc3ccccc3)o2)cc1OC	-14	6	0	9	.	.
NC(=O)CN(c1ccc(Cl)cc1)S(=O)(=O)c1ccccc1	-4	3	-21	3	.	.
CCn1ncc(/C=N/NC(=O)c2cc(Cl)ccc2OC)c1C	-6	6	-12	1	.	.
COc1ccc(CNC(=O)CCCn2c(SCC#N)nc3cc4c(cc3c2=O)OCO4)cc1	-2	4	-14	7	.	.
C[C@H](NC(N)=O)C(=O)OCC(=O)NCc1cccs1	4	3	0	.	.	.
COc1cc2c(cc1NC(=O)c1ccc(C(C)(C)C)cc1)CCCC2	-37	32*	-73	10	20	45*
CCC(=O)N1CCN(c2ccccc2NC(=O)c2cccc(C)c2)CC1	-8	5	-14	4	.	.
